Among the data in ChEMBL document CHEMBL1770063, “Synthesis and cytotoxic activity of benzo[a]acronycine and benzo[b]acronycine substituted on the A ring” (Eur J Med Chem, 2011) are IC50 values, retold here.

pIC50: −log10 of the molar value.

For one experiment, the system named is L1210. Briefly: Cytotoxicity against mouse L1210 cells after 48 hrs by MTA assay. Particulars: L1210, 48 h. It is filed as functional, cell-based. Summed up: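 L1210 cells maintained in RPMI 1640 plus 10% fetal calf serum, 2 mM L-glutamine, penicillin/streptomycin and 10 mM HEPES (pH 7.4). Drug given at nine serial dilutions, triplicate, for 48 h (four doubling times), then tetrazolium microculture assay. IC50 is the concentration giving 50% lower optical density than untreated controls.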

Experiment [1] is described as follows: Cytotoxicity against human KB-3-1 cells after 96 hrs by MTA assay. It is filed as functional, cell-based. Particulars: KB 3-1, 96 h. The method in brief: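 KB-3-1 cells grown in DMEM with 10% fetal calf serum, 2 mM L-glutamine, penicillin/streptomycin, 10 mM HEPES (pH 7.4). Exposed to nine serial drug dilutions in triplicate for 96 h (four doubling times); microculture tetrazolium read-out. IC50 is the concentration reducing optical density by 50% relative to untreated controls.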

By pIC50 is commonly meant −log10 of the IC50, conventionally taken in molar units. Low values mean a high IC50, high ones a low IC50. As for `CC1(C)C=Cc2c(cc(O)c3c(=O)c4c(ccc5cc(Br)ccc54)[nH]c23)O1`, the negative logarithm of the IC50 (pIC50) in the experiment with L1210 was 5.47; in experiment [1], 5.77. The matching figures for `C#CC(C)(C)Oc1cc(O)c2c(=O)c3c4ccc(Br)cc4ccc3n3c2c1C(C)(C)C3=C`: 4.29 and 4.43. The matching figures for `C=C1n2c3ccc4cc(Br)ccc4c3c(=O)c3c(O)cc(O)c(c32)C1(C)C`: 5.14 and 5.60.

As to `COc1cc2c(c3c1c(=O)c1c4ccc(Br)cc4ccc1n3C)C=CC(C)(C)O2`, the pIC50 is 6.31 in the experiment with L1210 and 5.89 in experiment [1].

`Cn1c2cc3ccc(Br)cc3cc2c(=O)c2c(O)cc3c(c21)C=CC(C)(C)O3`: the negative logarithm of the IC50 (pIC50) with L1210 is 6.19; in experiment [1], 4.84. The matching figures for `COc1cc2c(c3c1c(=O)c1cc4cc(Br)ccc4cc1n3C)C=CC(C)(C)O2`: 5.66 and 5.00.

Compound `COc1cc2c(c3c1c(=O)c1cc4ccccc4cc1n3C)[C@H]1OC(=O)O[C@H]1C(C)(C)O2` (racemic) had a pIC50 with L1210 of 7.80. As to `COc1cc2c(c3c1c(=O)c1c4ccc(Br)cc4ccc1n3C)[C@@H](O)[C@@H](O)C(C)(C)O2` (racemic), the pIC50 was 5.12 in the experiment on L1210 and 5.26 in experiment [1]. The matching figures for `COc1cc2c(c3c1c(=O)c1c4ccc(Br)cc4ccc1n3C)[C@@H](OC(C)=O)[C@@H](OC(C)=O)C(C)(C)O2` (racemic): 6.40 and 7.40. The matching figures for `COc1cc2c(c3c1c(=O)c1c4ccc(Br)cc4ccc1n3C)[C@H]1OC(=O)O[C@H]1C(C)(C)O2` (racemic): 7.10 and 7.82. The matching figures for `COc1cc2c(c3c1c(=O)c1cc4cc(Br)ccc4cc1n3C)[C@@H](O)[C@@H](O)C(C)(C)O2` (racemic): 6.65 and 4.44.

Turning to `COc1cc2c(c3c1c(=O)c1cc4cc(Br)ccc4cc1n3C)[C@@H](OC(C)=O)[C@@H](OC(C)=O)C(C)(C)O2` (racemic), the negative-log IC50 (pIC50) in the experiment with L1210 is 6.22; in experiment [1], 6.94. `COc1cc2c(c3c1c(=O)c1cc4cc(Br)ccc4cc1n3C)[C@H]1OC(=O)O[C@H]1C(C)(C)O2` (racemic): the pIC50 with L1210 is 7.47; in experiment [1], 7.96. The matching figures for `COc1cc2c(c3c1c(=O)c1c4ccccc4ccc1n3C)[C@@H](OC(C)=O)[C@@H](OC(C)=O)C(C)(C)O2` (racemic): 6.14 and 6.85. For `COc1cc2c(c3c1c(=O)c1c4ccccc4ccc1n3C)[C@H]1OC(=O)O[C@H]1C(C)(C)O2` (racemic), in that order: 7.23 and 7.82. In experiment [1], `COc1cc2c(c3c1c(=O)c1cc4ccccc4cc1n3C)[C@@H](OC(C)=O)[C@@H](OC(C)=O)C(C)(C)O2` (racemic) had a pIC50 of 7.02. The same measure, in the same setting: as for `COc1cc2c(c3c1c(=O)c1c4ccccc4ccc1n3C)C=CC(C)(C)O2` [BENZO[A]ACRONYCINE], the figure is 5.07; as for `COc1cc2c(c3c1c(=O)c1cc4ccccc4cc1n3C)C=CC(C)(C)O2` [BENZO[B]ACRONYCINE], 5.47.
